Values joined by “and” are separate entries in the source; they are usually repeats but may differ in a detail not shown here. Equal values may be shown once.
Tests used:
Canis familiaris [1] = species: Canis familiaris; assay: In vitro electrophysiological evaluation in canine cardiac Purkinje fibres reported as percent change Vmax concentration range of 0.1-100 uM; assay type: functional; conditions: Canis lupus familiaris; Purkinje fiber
Summary of the method: (§1)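 Canine cardiac Purkinje fibres, intracellular microelectrode recording, paced at a basic cycle length of 1 s. APD95 and Vmax read simultaneously. Compound: 10 mM stock in deionized water, diluted into Tyrode's solution, tested over the stated concentration range. Each fibre used once as its own control. Result is % change from control, given at 10 µM or as the maximum with its concentration. M = <10% decrease or an increase in Vmax.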

Canis familiaris [2] = species: Canis familiaris; assay: In vitro electrophysiological evaluation in canine cardiac ventricular muscle reported as maximum % change for functional refractory period (FRP) at 0.1-30 uM concentration range; set-up: species or system Canis lupus familiaris, Muscle tissue
Summary of the method: (§2)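 Canine right ventricle and papillary muscle strips in oxygenated Tyrode's solution, fitted with stimulating and recording electrodes. The extra-stimulus conduction-interval method was adapted for in vitro use. FRP and CT were read from a conduction-interval curve before and after various compound concentrations, and expressed as percent change from control. Compounds were taken from 10 mM deionized-water stock into Tyrode's. Each strip was used once as its own control.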

Canis familiaris [3] = species: Canis familiaris; assay: In vitro electrophysiological evaluation in canine cardiac ventricular muscle reported as % change for conduction time(CT) at 0.1-100 uM concentration range; Minimal (<IO%increase or a decrease in CT); assay type: functional, Canis lupus familiaris, Muscle tissue
Canis familiaris [4] = species: Canis familiaris; assay: (§3) In vitro electrophysiological evaluation in canine cardiac Purkinje fibres reported as % change for action potential duration at 0.1-100 uM concentration range; assay type: functional, Canis lupus familiaris, Purkinje fiber; summary of the method: as §1
Canis familiaris [5] = species: Canis familiaris; assay: In vitro electrophysiological evaluation in canine cardiac ventricular muscle reported as % change for conduction time(CT) at 0.1-30 uM concentration range; Minimal (<IO%increase or a decrease in CT); assay type: functional, Canis lupus familiaris, Muscle tissue
Canis familiaris [6] = species: Canis familiaris; assay: In vitro electrophysiological activity in canine cardiac Purkinje fibres given as maximum % change for action potential duration at 0.1-100 uM concentration; assay type: functional, Canis lupus familiaris, Purkinje fiber
Summary of the method: (§4)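 Canine cardiac Purkinje fibres, intracellular recording at 1 s basic cycle length, over cumulative concentration ranges. Compound 10 mM stock in deionized water diluted into Tyrode's. Each fibre used once as its own control. Value is the maximum % change from control in APD at 95% repolarization, with the concentration where it occurred; both values given if a biphasic response (>20% reversal) occurred.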

Canis familiaris [7] = species: Canis familiaris; assay: In vitro electrophysiological activity in canine cardiac Purkinje fibres given as maximum % change for action potential duration at 10 uM concentration; assay type: functional, Canis lupus familiaris, Purkinje fiber; summary of the method: as §4
Canis familiaris [8] = species: Canis familiaris; assay: In vitro electrophysiological evaluation in canine cardiac ventricular muscle reported as maximum % change for functional refractory period (FRP) at 0.1-100 uM concentration range; set-up: species or system Canis lupus familiaris, Muscle tissue
Canis familiaris [9] = species: Canis familiaris; assay: In vitro electrophysiological evaluation in canine cardiac ventricular muscle reported as % change for the functional refractory period (FRP) concentration range of 0.1-100 uM; set-up: species or system Canis lupus familiaris, Muscle tissue; summary of the method: as §2
Canis familiaris [10] = species: Canis familiaris; assay: In vitro electrophysiological evaluation in canine cardiac Purkinje fibres reported as percent change Vmax concentration range of 0.1-100 uM; Minimal (<IO%increase or a decrease in CT); assay type: functional; conditions: Canis lupus familiaris; Purkinje fiber; summary of the method: as §1
Canis familiaris [11] = species: Canis familiaris; assay: as §3; assay type: functional, Canis lupus familiaris, Purkinje fiber; summary of the method: as §1; remark: listed apart in the source
Canis familiaris [12] = species: Canis familiaris; assay: In vitro electrophysiological evaluation in canine cardiac ventricular muscle reported as maximum % change for conduction time(CT) at 0.1-30 uM concentration range; Minimal (<IO%increase or a decrease in CT); assay type: functional, Canis lupus familiaris, Muscle tissue; summary of the method: as §2
Canis familiaris [13] = species: Canis familiaris; assay: In vitro electrophysiological evaluation in canine cardiac ventricular muscle reported as maximum % change for conduction time(CT) at 0.1-30 uM concentration range; assay type: functional, Canis lupus familiaris, Muscle tissue; summary of the method: as §2
Canis familiaris [14] = species: Canis familiaris; assay: In vitro electrophysiological evaluation in canine cardiac ventricular muscle reported as maximum % change for conduction time(CT) at 0.1-100 uM concentration range; assay type: functional, Canis lupus familiaris, Muscle tissue; summary of the method: as §2
Canis familiaris [15] = species: Canis familiaris; assay: In vitro electrophysiological evaluation in canine cardiac ventricular muscle reported as % change for the functional refractory period (FRP) concentration range of 0.1-30 uM; set-up: species or system Canis lupus familiaris, Muscle tissue; summary of the method: as §2
Canis familiaris [16] = species: Canis familiaris; assay: In vitro electrophysiological activity in canine cardiac Purkinje fibres given as maximum % change for action potential duration at 100 uM concentration; assay type: functional, Canis lupus familiaris, Purkinje fiber; summary of the method: as §4

**Q.** How did the Vmax (Canis familiaris [1]) turn out when `CCCCCCC[N+]12CCC(CC1)C(=O)C2CCCc1ccc(Cl)cc1.O=P([O-])(O)O` (stereo unspecified) was run?
**A.** -18% and -15%

**Q.** What about the FRP (Canis familiaris [2]) of the same molecule?
**A.** 29% and 27%

**Q.** And the CT (Canis familiaris [3])?
**A.** <10%

**Q.** And the APD95 (Canis familiaris [4])?
**A.** 38% and 69% and 35%

**Q.** What about the CT (Canis familiaris [5]) of the same molecule?
**A.** <10%

**Q.** And the APD95 (Canis familiaris [6])?
**A.** 9%

**Q.** What about the APD95 (Canis familiaris [7]) of the same molecule?
**A.** 38% and 69% and 35%

**Q.** And the FRP (Canis familiaris [8])?
**A.** 10%

**Q.** What about the FRP (Canis familiaris [9]) of the same molecule?
**A.** 5%

**Q.** And the Vmax (Canis familiaris [10])?
**A.** < 10%

**Q.** And the APD95 (Canis familiaris [11])?
**A.** 9%

**Q.** And the CT (Canis familiaris [12])?
**A.** <10%

**Q.** And the CT (Canis familiaris [13])?
**A.** 17%

**Q.** What about the CT (Canis familiaris [14]) of the same molecule?
**A.** 31%

**Q.** What about the FRP (Canis familiaris [15]) of the same molecule?
**A.** 26% and 22%

**Q.** And the APD95 (Canis familiaris [16])?
**A.** 13% and 12% and 9%

Reference: ChEMBL document CHEMBL1123566, “Synthesis and cardiac electrophysiological activity of 2- and 3-[(substituted phenyl)alkyl]quinuclidines. Structure-activity relationships” (1987)
